Test results taken from ChEMBL document CHEMBL3865787, “Combinatorial synthesis, in silico, molecular and biochemical studies of tetrazole-derived organic selenides with increased selectivity against hepatocellular carcinoma” (Eur J Med Chem, 2016).
Calls of active or inactive are those of the source. The rule behind the calls is not given here.

Legend:
[1] = Cytotoxicity against human MCF7 cells assessed as reduction in cell viability after 48 hrs by MTT assay; format: functional, cell-based; settings: MCF7, 48 h
In short: (§1)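 Cells were grown in DMEM with 10% calf serum and seeded at 50,000 cells/mL. They grew 2 days at 37 °C, 10% CO2, then took serial compound dilutions for 48 h. MTT (final 0.5 mg/mL) ran 2 h; formazan was washed, dissolved in DMSO and read at 590 nm. IC50 was taken from dose-response curves as the mean of two parallel experiments. 5-FU was the positive control. TI = IC50 WI-38/IC50 HepG2.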

[2] = Cytotoxicity against human HepG2 cells assessed as reduction in cell viability after 48 hrs by MTT assay; format: functional, cell-based; settings: HepG2, 48 h; in short: as §1
[3] = Cytotoxicity against human WI38 cells assessed as reduction in cell viability after 48 hrs by MTT assay; format: toxicity, cell-based, WI-38; in short: as §1
[4] = Therapeutic index, ratio of IC50 for human WI38 cells to IC50 for human HepG2 cells; format: cell-based; settings: WI38 cells and HepG2 cells, read-out: Ratio IC50; in short: as §1
[5] = Upregulation of caspase-8 expression in human HepG2 cells at IC50 after 48 hrs by ELISA; format: functional, cell-based
In short: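 Cells were trypsinized and lysed by liquid-nitrogen freeze–thaw. Lysates were incubated with HRP-conjugated anti-caspase-8 antibody for 30 min at 37 °C, with ELISA read-out at 450 nm. Levels were compared against untreated cells; mean ± SD, ANOVA with LSD/Dunnett post hoc.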

[6] = Downregulation of Ki67 expression in human HepG2 cells at IC50 after 48 hrs by ELISA; format: functional, cell-based
In short: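 They were detached with trypsin and lysed by four rounds of ultrasonication before Ki-67 measurement. Comparison was with untreated cells; mean ± SD, ANOVA with LSD/Dunnett post hoc.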

[7] = Downregulation of Bcl2 expression in human HepG2 cells at IC50 after 48 hrs by ELISA; format: functional, cell-based
In short: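 For ELISA, lysates had biotin conjugate 2 h at 25 °C, then streptavidin-HRP 1 h at 25 °C, read at 450 nm. Comparison was with untreated cells; mean ± SD, ANOVA with LSD/Dunnett post hoc.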

[8] = Antioxidant activity assessed as DPPH radical scavenging activity at 1 uM after 30 mins in absence of light by spectrophotometric analysis; format: functional
In short: (§2)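 Compounds were dissolved in methanol at 1 µM, and 200 µL was added to 0.4 mL of 0.1 mM DPPH in methanol. Mixtures stood 30 min in the dark and were read at 517 nm against a blank (no DPPH). The negative control used methanol in place of compound. I% = (Ablank − Asample)/Ablank × 100. Ascorbic acid was the reference. Means of 3 replicates.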

[9] = Antioxidant activity assessed as DPPH radical scavenging activity at 1 uM after 30 mins in absence of light by spectrophotometric analysis relative to ascorbic acid; format: functional; in short: as §2
[10] = Pro-oxidant activity as bleomycin-Fe2+ induced calf thymus DNA damage measured as absorbance at 2 mM after 1 hr by thiobarbituric acid-based assay; format: ADME; parameters: unit not given here; settings: cattle, 2000 µM
In short: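 The mix held calf thymus DNA 0.5 mg/mL, bleomycin sulfate 0.05 mg/mL, MgCl2 5 mM, FeCl3 50 mM and sample 2 mM. Ascorbic acid was the positive control. Capped tubes were heated at 80 °C for 30 min, ice-cooled, shaken and centrifuged. DNA damage was read as the increase in absorbance at 532 nm. Means of 3 replicates.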

[11] = Glutathione peroxidase-like activity assessed as decrease in H2O2 reduction at 41 uM preincubated with compound followed by H2O2 addition after 3 mins by spectrophotometry based NADPH-reductase coupled assay
In short: (§3)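 Buffer: 50 mM phosphate with 0.1% Triton X-100, plus NADPH reagent (24 µmol glutathione, 12 U glutathione reductase, 4.8 µmol NADPH). Compound was at 41 µM and the reaction was started with 0.8 mM H2O2. A340 was followed for 3 min, giving ΔA/min. Rates were corrected for background H2O2/GSH reaction, and for compound absorbance where colored. Ebselen (41 µM) served as reference.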

[12] = Glutathione peroxidase-like activity assessed as decrease in H2O2 reduction at 41 uM preincubated with compound followed by H2O2 addition after 3 mins by spectrophotometry based NADPH-reductase coupled assay relative to ebselen; in short: as §3

SMILES	IC50 [1]	IC50 [2]	IC50 at 48 h [3]	selectivity ratio [4]	Activity [5]	Activity [6]	Activity [7]	Activity [8]	fold change (FC) [9]	Activity [10]	Activity [11]	fold change (FC) [12]
CC1=C([Se]c2ccc(NC(c3ccc(C)cc3)c3nnnn3C(C)(C)C)cc2)C(=O)c2ccccc2C1=O (stereo unspecified)	≥ 100 µM	47 µM	36 µM	0.8	Active	Active	Active	93%	1	90	Active	< 5
CC(C)C(Nc1ccc([Se][Se]c2ccc(NC(c3nnnn3C3CCCCC3)C(C)C)cc2)cc1)c1nnnn1C1CCCCC1 (stereo unspecified)	52 µM	≥ 100 µM	43 µM					22.9%	0.2	99		
c1cc([Se][Se]c2ccc(NCc3nnnn3C3CCCCC3)cc2)ccc1NCc1nnnn1C1CCCCC1	≥ 100 µM	≥ 100 µM	68 µM					19.4%	0.2	96	Active	
CC(C)C(Nc1ccc([Se][Se]c2ccc(NC(c3nnnn3C(C)(C)C)C(C)C)cc2)cc1)c1nnnn1C(C)(C)C (stereo unspecified)	≥ 100 µM	37 µM	≥ 100 µM	> 3				38.6%	0.4	67		
CC(C)C(Nc1ccc([Se][Se]c2ccc(NC(c3nnnn3Cc3ccccc3)C(C)C)cc2)cc1)c1nnnn1Cc1ccccc1 (stereo unspecified)	≥ 100 µM	10 µM	≥ 100 µM	> 10	Active	Active	Active	20.5%	0.2	92		
COc1ccc(Cn2nnnc2C(Nc2ccc([Se][Se]c3ccc(NC(c4ccco4)c4nnnn4Cc4ccc(OC)cc4OC)cc3)cc2)c2ccco2)c(OC)c1 (stereo unspecified)	≥ 100 µM	≥ 100 µM	88 µM					18.8%	0.2	81	Active	
CC1=C([Se]c2ccc(NCc3nnnn3C(C)(C)C)cc2)C(=O)c2ccccc2C1=O	42 µM	33 µM	48 µM	1.5				69%	0.8	103		
O=c1[nH]cc(F)c(=O)[nH]1 [FLUOROURACIL]	3 µM	8 µM	4 µM	0.5								
CC1=C([Se]c2ccc(NC(c3ccco3)c3nnnn3C(C)(C)C)cc2)C(=O)c2ccccc2C1=O (stereo unspecified)	≥ 100 µM	9 µM	5 µM	0.6	Active	Active	Active	95.3%	1	138		
CC(C)(C)n1nnnc1CNc1ccc([Se][Se]c2ccc(NCc3nnnn3C(C)(C)C)cc2)cc1	28 µM	44 µM	21 µM					44.3%	0.5	93	Active	
COc1ccc(Cn2nnnc2C(Nc2ccc([Se][Se]c3ccc(NC(c4nnnn4Cc4ccc(OC)cc4OC)C(C)C)cc3)cc2)C(C)C)c(OC)c1 (stereo unspecified)	70 µM	2 µM	64 µM	32				31.8%	0.3	81	Active	< 5
Cc1ccc(C(Nc2ccc([Se][Se]c3ccc(NC(c4ccc(C)cc4)c4nnnn4C(C)(C)C)cc3)cc2)c2nnnn2C(C)(C)C)cc1 (stereo unspecified)	62 µM	46 µM	41 µM					30.4%	0.3	98		
COc1ccc(-n2nnnc2C(Nc2ccc([Se][Se]c3ccc(NC(c4nnnn4-c4ccc(OC)cc4)C(C)C)cc3)cc2)C(C)C)cc1 (stereo unspecified)	≥ 100 µM	≥ 100 µM	≥ 100 µM					30.5%	0.3	77		
COC(CC(OC)OC)Cn1nnnc1C(Nc1ccc([Se][Se]c2ccc(NC(c3nnnn3CC(CC(OC)OC)OC)C(C)C)cc2)cc1)C(C)C (stereo unspecified)	≥ 100 µM	47 µM	≥ 100 µM	> 2				26.3%	0.3	94	Active	
c1coc(C(Nc2ccc([Se][Se]c3ccc(NC(c4ccco4)c4nnnn4C4CCCCC4)cc3)cc2)c2nnnn2C2CCCCC2)c1 (stereo unspecified)	≥ 100 µM	36 µM	83 µM	2				49.5%	0.5	222	Active	< 5
CC(C)(C)n1nnnc1C(Nc1ccc([Se][Se]c2ccc(NC(c3ccco3)c3nnnn3C(C)(C)C)cc2)cc1)c1ccco1 (stereo unspecified)	14 µM	51 µM	11 µM					24%	0.3	108	Active	< 5
Cc1ccc(C(Nc2ccc([Se][Se]c3ccc(NC(c4ccc(C)cc4)c4nnnn4C4CCCCC4)cc3)cc2)c2nnnn2C2CCCCC2)cc1 (stereo unspecified)	78 µM	≥ 100 µM	56 µM					22.9%	0.3	79		
COc1ccc(Cn2nnnc2C(Nc2ccc([Se][Se]c3ccc(NC(c4ccc(C)cc4)c4nnnn4Cc4ccc(OC)cc4OC)cc3)cc2)c2ccc(C)cc2)c(OC)c1 (stereo unspecified)	≥ 100 µM	≥ 100 µM	≥ 100 µM					22.1%	0.2	130	Active	< 5
CC(=O)N(c1ccc([Se]C2=CC(=O)c3ccccc3C2=O)cc1)C(C(=O)NC(C)(C)C)c1ccc(C)cc1 (stereo unspecified)	34 µM	53 µM	29 µM	> 0.5	Active	Active	Active					
O=C1O[C@H]([C@@H](O)CO)C(O)=C1O [ASCORBIC ACID]								96.5%		310		
